In ChEMBL document CHEMBL1121966, “(2R*,3S*)-1-[125I]Iodo-2,3-bis(4-hydroxyphenyl)pentane ([125I]iodonorhexestrol) and (2R*,3S*)-1-[77Br]Bromo-2,3-bis(4-hydroxyphenyl)pentane ([77Br]bromonorhexestrol), two gamma-emitting estrogens that show receptor-mediated uptake by target tissues in vivo” (1982):

Key:
Rattus norvegicus [1] = organism: Rattus norvegicus; assay: Solvolytic stability was measured relative to p-hydroxyphenethyl bromide; format: functional
In short: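 Solvolysis rates were measured in 40% ethanol-water at 50 °C, buffered to pH 7. Values are 1/k_rel = (k_compound/k_p-hydroxyphenylethyl bromide)^-1.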

Rattus norvegicus [2] = organism: Rattus norvegicus; assay: Percent injected dose per gram esophagus at 3h; format: functional
In short: (§1)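 Dual-label study in immature 25-day female Sprague-Dawley rats (ca. 50 g). Each received 2 μCi [77Br]bromo tracer (≤1.25 pmol/dose) and 2 μCi 16α-[125I]iodoestradiol (2 pmol/dose) by tail or jugular vein, in ethanol diluted with saline/rat serum 1:1. Rats were killed at 3 or 6 h; blood and 11 tissues were weighed and counted. Five rats per time point; mean ± SD.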

Rattus norvegicus [3] = organism: Rattus norvegicus; assay: Percent injected dose per gram kidney at 1 hr; format: functional
In short: (§2)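 Immature (25-day, ca. 50 g) Sprague-Dawley female rats received an iv injection (jugular or tail vein) of HPLC-purified tracer in ethanol plus 0.9% NaCl/rat serum 1:1. Doses were 2 μCi [125I]iodo tracer (≤15 pmol), or 2 μCi [77Br]bromo tracer (≤1.25 pmol) with 2 μCi 16α-[125I]iodoestradiol. Animals were killed at 1 h; blood and tissues were weighed and γ-counted. Blocking: coinjected unlabeled estradiol, 9 μg (iodo) or 18 μg (bromo). Mean ± SD.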

[4] = Percent injected dose per gram liver at 6 hr; format: functional
In short: (§3)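 Immature (25 day) female Sprague-Dawley rats (ca. 50 g) were dosed iv (jugular or tail vein) in ethanol plus 0.9% NaCl/rat serum (1:1). Doses were 2 μCi of [125I]iodonorhexestrol (≤15 pmol/dose), or 2 μCi each of [77Br]bromonorhexestrol (≤1.25 pmol/dose) and 16α-[125I]iodoestradiol (2 pmol/dose). Rats were killed at 1, 3 or 6 h; blood and tissues were weighed and γ-counted. Thyroid weight assumed 0.005 g/100 g body weight. Mean ± SD.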

Rattus norvegicus [5] = organism: Rattus norvegicus; assay: Percent injected dose per gram lung at 3h; format: functional; in short: as §3
Rattus norvegicus [6] = organism: Rattus norvegicus; assay: Percent injected dose per gram spleen at 3h; format: functional; in short: as §3
Rattus norvegicus [7] = organism: Rattus norvegicus; assay: Percent injected dose per gram thyroid at 1 hr with unlabeled estradiol; format: functional, Thyroid gland
In short: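 Same iv biodistribution in immature female rats, killed at 1 h, with unlabeled estradiol coinjected to block receptor uptake: 9 μg with [125I]iodonorhexestrol (3 rats), 18 μg with the [77Br]bromonorhexestrol/16α-[125I]iodoestradiol pair (5 rats). Tissue and blood radioactivity were counted as % injected dose/g and tissue-to-blood ratio.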

Rattus norvegicus [8] = organism: Rattus norvegicus; assay: Percent injected dose per gram thyroid at 3h; format: functional, Thyroid gland; in short: as §3
Rattus norvegicus [9] = organism: Rattus norvegicus; assay: Percent injected dose per gram thyroid at 6 hr; format: functional, Thyroid gland; in short: as §3
Rattus norvegicus [10] = organism: Rattus norvegicus; assay: Percent injected dose per gram Uterus at 1 hr with unlabeled estradiol.; format: functional; in short: as §2
Rattus norvegicus [11] = organism: Rattus norvegicus; assay: Percent injected dose per gram Uterus at 6 hr; format: functional; in short: as §1
Rattus norvegicus [12] = organism: Rattus norvegicus; assay: Percent injected dose per gram blood at 1 hr; format: functional; in short: as §2
Rattus norvegicus [13] = organism: Rattus norvegicus; assay: Percent injected dose per gram blood at 6 hr; format: functional; in short: as §1
Rattus norvegicus [14] = organism: Rattus norvegicus; assay: Percent injected dose per gram esophagus at 1 hr with unlabeled estradiol; format: functional; in short: as §2
Rattus norvegicus [15] = organism: Rattus norvegicus; assay: Percent injected dose per gram Muscle at 1 hr with unlabeled estradiol; format: functional; in short: as §2
Rattus norvegicus [16] = organism: Rattus norvegicus; assay: Percent injected dose per gram Muscle at 3h; format: functional; in short: as §1
Rattus norvegicus [17] = organism: Rattus norvegicus; assay: Percent injected dose per gram Ovaries at 1 hr with unlabeled estradiol; format: functional; in short: as §2
[18] = Muscle/blood distribution ratio was determined in immature female rats at 1 hr; format: functional; in short: as §2
[19] = Liver/blood distribution ratio was determined in immature female rats at 1 hr; format: functional; in short: as §2
[20] = Liver/blood distribution ratio was determined in immature female rats at 1 hr with unlabeled estradiol; format: functional; in short: as §2
[21] = Liver/blood distribution ratio was determined in immature female rats at 3h; format: functional; in short: as §1
[22] = Lung/blood distribution ratio was determined in immature female rats at 3h; format: functional; in short: as §1
[23] = Spleen/blood distribution ratio was determined in immature female rats at 1 hr with unlabeled estradiol; format: functional
[24] = Kidney/blood distribution ratio was determined in immature female rats at 1 hr; format: functional; in short: as §2
[25] = Tissue/blood distribution ratio was measured in immature female rats at 1 hr; format: functional; in short: as §3
[26] = Tissue/blood distribution ratio was measured in immature female rats at 6 hr; format: functional; in short: as §3
[27] = Kidney/blood distribution ratio was determined in immature female rats at 3h; format: functional; in short: as §1
[28] = Muscle/blood distribution ratio was determined in immature female rats at 6 hr; format: functional; in short: as §1
[29] = Esophagus/blood distribution ratio was determined in immature female rats at 1 hr; format: functional; in short: as §2

Q: With `CC[C@H](c1ccc(O)cc1)[C@@H](CBr)c1ccc(O)cc1` as the molecule, how does the 1/krel (Rattus norvegicus [1]) read?
A: 1.17

Q: What about the Injected dose (Rattus norvegicus [2]) of the same molecule?
A: 0.61%

Q: And the Injected dose (Rattus norvegicus [3])?
A: 0.94%

Q: And the Injected dose [4]?
A: 0.93%

Q: What about the Injected dose (Rattus norvegicus [5]) of the same molecule?
A: 0.95%

Q: What about the Injected dose (Rattus norvegicus [6]) of the same molecule?
A: 0.6%

Q: And the Injected dose (Rattus norvegicus [7])?
A: 0.25%

Q: And the “Injected dose (g)” value (Rattus norvegicus [8])?
A: 0.09%

Q: And the Injected dose (Rattus norvegicus [9])?
A: 0.18%

Q: What about the Injected dose (Rattus norvegicus [10]) of the same molecule?
A: 0.95%

Q: And the Injected dose (Rattus norvegicus [11])?
A: 3.19%

Q: And the Injected dose (Rattus norvegicus [12])?
A: 0.75%

Q: And the Injected dose (Rattus norvegicus [13])?
A: 1.36%

Q: What about the Injected dose (Rattus norvegicus [14]) of the same molecule?
A: 0.56%

Q: And the Injected dose (Rattus norvegicus [15])?
A: 0.3%

Q: What about the Injected dose (Rattus norvegicus [16]) of the same molecule?
A: 0.37%

Q: And the Injected dose (Rattus norvegicus [17])?
A: 0.72%

Q: And the Ratio [18]?
A: 0.48

Q: And the Ratio [19]?
A: 1.69

Q: And the Ratio [20]?
A: 1.51

Q: What about the Ratio [21] of the same molecule?
A: 0.84

Q: And the Ratio [22]?
A: 0.68

Q: And the Ratio [23]?
A: 0.51

Q: What about the Ratio [24] of the same molecule?
A: 1.29

Q: What about the Ratio [25] of the same molecule?
A: 1

Q: What about the Ratio [26] of the same molecule?
A: 1

Q: And the Ratio [27]?
A: 0.76

Q: What about the Ratio [28] of the same molecule?
A: 0.26

Q: And the Ratio [29]?
A: 0.54
